Activity calls are given as the source filed them. The rule behind the calls is not given here.
Assays:
A549 [1] = test: Induction of apoptosis in human A549 cells assessed as increase in caspase 3 protein expression at 2 to 8 uM by Western blot analysis; format: functional, cell-based; settings: dose 2-8 µM
Method in brief: (§1)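 Treated A549 cells, adherent and floating, were collected and lysed in RIPA buffer with protease and phosphatase inhibitors. Lysates were spun at 12,000 g, 4 °C, 15 min, and protein measured by BCA. Proteins were run on SDS-PAGE and moved to nitrocellulose, blocked 1 h in TBST with 5% skim milk, and probed overnight at 4 °C with primary antibodies. HRP secondary antibody was applied 1 h at room temperature, with ECL detection.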

[2] = target: T1, Serine/threonine-protein kinase ULK1 (Homo sapiens) (UniProt O75385); test: Inhibition of ULK1 mediated autophagy in human A549 cells assessed as decrease in beclin1 level at 2 to 8 uM measured after 1 hrs by Western blot analysis; format: cell-based; settings: dose 2-8 µM; method in brief: as §1
T1 sequence (whole entry): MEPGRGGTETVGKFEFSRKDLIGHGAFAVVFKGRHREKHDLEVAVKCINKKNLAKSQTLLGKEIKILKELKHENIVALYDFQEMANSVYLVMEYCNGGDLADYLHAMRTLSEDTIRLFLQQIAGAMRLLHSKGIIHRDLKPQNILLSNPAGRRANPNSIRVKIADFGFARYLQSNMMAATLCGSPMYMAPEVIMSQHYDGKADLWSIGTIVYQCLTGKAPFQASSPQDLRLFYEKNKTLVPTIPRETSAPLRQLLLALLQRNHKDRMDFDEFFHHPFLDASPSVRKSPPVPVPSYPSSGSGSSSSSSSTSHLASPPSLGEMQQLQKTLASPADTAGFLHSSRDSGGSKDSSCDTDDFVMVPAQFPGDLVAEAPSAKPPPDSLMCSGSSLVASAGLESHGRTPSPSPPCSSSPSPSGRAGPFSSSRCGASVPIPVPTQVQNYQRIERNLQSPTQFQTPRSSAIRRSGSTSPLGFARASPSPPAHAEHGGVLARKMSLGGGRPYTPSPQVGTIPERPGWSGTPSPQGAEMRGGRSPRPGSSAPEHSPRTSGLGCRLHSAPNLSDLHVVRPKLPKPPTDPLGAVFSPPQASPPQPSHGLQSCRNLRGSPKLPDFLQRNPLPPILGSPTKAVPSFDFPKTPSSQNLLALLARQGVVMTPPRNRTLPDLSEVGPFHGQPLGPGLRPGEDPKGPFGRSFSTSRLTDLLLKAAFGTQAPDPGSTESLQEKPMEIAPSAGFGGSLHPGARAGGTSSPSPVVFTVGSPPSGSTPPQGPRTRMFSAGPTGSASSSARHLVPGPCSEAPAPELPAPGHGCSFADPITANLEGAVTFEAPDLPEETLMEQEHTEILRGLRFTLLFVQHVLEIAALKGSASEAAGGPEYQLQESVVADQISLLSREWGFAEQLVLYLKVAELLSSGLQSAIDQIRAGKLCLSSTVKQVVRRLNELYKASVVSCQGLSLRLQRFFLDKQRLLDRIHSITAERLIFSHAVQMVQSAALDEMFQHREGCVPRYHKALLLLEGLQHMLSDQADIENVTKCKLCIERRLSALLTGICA

[3] = target: T1, Serine/threonine-protein kinase ULK1 (Homo sapiens); test: Inhibition of human ULK1 in human A549 cells under nutrient starvation condition assessed as decrease in phosphorylated- Atg13 (ser318) level by immunoblotting analysis; format: cell-based; method in brief: as §1
[4] = target: T1, Serine/threonine-protein kinase ULK1 (Homo sapiens); test: Inhibition of recombinant human ULK1 at 10 uM preincubated for 60 mins followed by substrate addition and measured after 30 mins by ADP-glo assay; settings: time 90.0 min
Method in brief: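 Recombinant ULK1 activity was measured by ADP-Glo luminescence of ADP formed, in 40 mM Tris pH 7.5, 20 mM MgCl₂, 0.1 mg/ml BSA and […]. After the kinase reaction, plates were mixed 2 min and held 40 min at room temperature. Detection reagent was then added for 30 min at room temperature before luminescence was read.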

[5] = target: T1, Serine/threonine-protein kinase ULK1 (Homo sapiens); test: Inhibition of ULK1 mediated autophagy in human A549 cells assessed as p62 degradation at 2 to 8 uM measured after 1 hrs by Western blot analysis; format: cell-based; settings: dose 2-8 µM; method in brief: as §1
[6] = target: T1, Serine/threonine-protein kinase ULK1 (Homo sapiens); test: Inhibition of human ULK1 in human A549 cells under normal condition assessed as decrease in phosphorylated-Atg13 (ser318) level by immunoblotting analysis; format: cell-based; method in brief: as §1
A549 [7] = test: Antiproliferative activity against human A549 cells assessed as reduction in cell viability after 24 hrs by MTT assay; format: functional, cell-based; settings: A549, 24 h
Method in brief: (§2)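 Cells seeded at 5.5 × 10⁴ cells/mL in 96-well plates and grown 24 h before exposure to graded compound concentrations. Viability read by MTT after 24 h. A549, MCF-7 and MDA-MB-468 were kept in DMEM with 10% FBS under 5% CO₂; HL60 and U937 in RPMI 1640 with 10% FBS. IC50 taken as mean of triplicate tests.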

[8] = target: T1, Serine/threonine-protein kinase ULK1 (Homo sapiens); test: Inhibition of human ULK1 in human A549 cells under nutrient starvation condition assessed as decrease in phosphorylated-Beclin 1(ser15) level by immunoblotting analysis; format: cell-based; method in brief: as §1
MCF7 = test: Antiproliferative activity against human MCF-7 cells assessed as reduction in cell viability after 24 hrs by MTT assay; format: functional, cell-based; settings: MCF7, 24 h; method in brief: as §2
[9] = target: T1, Serine/threonine-protein kinase ULK1 (Homo sapiens); test: Inhibition of ULK1 mediated autophagy in human A549 cells assessed as reduction in conversion of LC3 1 to LC3-2 at 2 to 8 uM measured after 1 hrs by Western blot analysis; format: cell-based; settings: dose 2-8 µM; method in brief: as §1
[10] = target: T1, Serine/threonine-protein kinase ULK1 (Homo sapiens); test: Inhibition of ULK1 mediated autophagy in human A549 cells transfected with GFP-mRFP-LC3 assessed as increase in LC3 puncta measured after 6 hrs by fluorescence microscopic analysis; format: cell-based
Method in brief: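 A549 cells were transfected with GFP/mRFP-LC3 for 6 h. Transfected cells were used 24 h later, and LC3 puncta were examined by fluorescence microscopy.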

A549 [11] = test: Induction of apoptosis in human A549 cells assessed as reduction in Bcl2 protein expression at 2 to 8 uM by Western blot analysis; format: functional, cell-based; settings: dose 2-8 µM; method in brief: as §1
A549 [12] = test: Induction of apoptosis in human A549 cells assessed as increase in Bax protein expression at 2 to 8 uM by Western blot analysis; format: functional, cell-based; settings: dose 2-8 µM; method in brief: as §1
MDA-MB-468 = test: Antiproliferative activity against human MDA-MB-468 cells assessed as reduction in cell viability after 24 hrs by MTT assay; format: functional, cell-based; settings: MDA-MB-468, 24 h; method in brief: as §2
A549 [13] = test: Induction of apoptosis in human A549 cells assessed as morphological changes upto 8 uM incubated for 24 hrs in dark by Hoechst 33258 staining based fluorescence microscopy; settings: dose microM <=8, time 24.0 hrs
U-937 = test: Antiproliferative activity against human U937 cells assessed as reduction in cell viability after 24 hrs by MTT assay; format: functional, cell-based; settings: U-937, 24 h; method in brief: as §2
HL-60 = test: Antiproliferative activity against human HL60 cells assessed as reduction in cell viability after 24 hrs by MTT assay; format: functional, cell-based; settings: HL-60, 24 h; method in brief: as §2
[14] = target: T1, Serine/threonine-protein kinase ULK1 (Homo sapiens); test: Inhibition of human ULK1 in human A549 cells under normal condition assessed as decrease in phosphorylated-Beclin 1(ser15) level by immunoblotting analysis; format: cell-based; method in brief: as §1
[15] = target: T1, Serine/threonine-protein kinase ULK1 (Homo sapiens); test: Induction of downregulation of ULK1-mediated autophagy in human A549 cells assessed as phosphorylation at Ser317 preincubated for 24 hrs by Western blot analysis; format: cell-based; settings: dose microM <=8, time 24.0 hrs; method in brief: as §1

- inhibition [2]: Active
- inhibition [3]: Active
- inhibition [4]: 99.2%
- Activity [5]: Active
- Activity [6]: Active
- IC50 (A549 [7]): 1.94 µM
- inhibition [8]: Active
- IC50 (MCF7): 19.6 µM
- inhibition [9]: Active
- Activity [10]: Active
- IC50 (MDA-MB-468): 16.8 µM
- IC50 (U-937): 12.9 µM
- IC50 (HL-60): 10.9 µM
- inhibition [14]: Active
- Activity [15]: Dose-dependent effect
Compound: COc1cc(Nc2ncc(Br)c(Oc3ccc([N+](=O)[O-])cc3F)n2)cc(OC)c1OC
- Activity (A549 [1]): Active
- Activity (A549 [11]): Active
- Activity (A549 [12]): Active
- Activity (A549 [13]): Dose-dependent effect

— ChEMBL document CHEMBL4706589, “Discovery of 5-bromo-4-phenoxy-N-phenylpyrimidin-2-amine derivatives as novel ULK1 inhibitors that block autophagy and induce apoptosis in non-small cell lung cancer” (Eur J Med Chem, 2020)
